Key:
MDA-MB-231 [1] = experiment: Antiinvasive activity in human MDA-MB-231 cells by BME cell invasion assay; type: functional, cell-based
Summary of the method: (§1)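 Cultrex 96-well BME invasion kit, Boyden-type chamber with 8 µm PET membrane coated with basement membrane extract; MDA-MB-231 cells exposed to 1–4 μM for 24 h, 10% FBS as chemoattractant in the lower chamber. Invaded cells labelled with calcein-AM and read at ex 485/em 520 nm. RFU converted to cell number by standard curve. % invasion = cells through BME / cells migrating through uncoated membrane. Colchicine as positive control, DMSO vehicle.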

MDA-MB-231 [2] = experiment: Cytotoxicity against human MDA-MB-231 cells at 10 to 50 uM after 75 hrs by MTT assay; type: cell-based; conditions: mda-mb-231, 72 h, in the assay text read “72 hrs” for “75 hrs”
Summary of the method: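 MDA-MB-231 seeded at 15,000 cells/well and stabilized 24 h at 37 °C, 5% CO2. Triplicate doses applied for 72 h at 37 °C, 5% CO2, 85% humidity. MTT (2.5 mg/mL) added for 4 h, then formazan dissolved overnight at rt in the dark with detergent reagent. OD at 570 nm against a cell-free blank; cells/well from calibration curve. Colchicine positive control, DMSO vehicle.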

MDA-MB-231 [3] = experiment: Antiinvasive activity in human MDA-MB-231 cells assessed as cell invasion at 2 uM by BME cell invasion assay; type: functional; summary of the method: as §1
MDA-MB-231 [4] = experiment: Antiinvasive activity in human MDA-MB-231 cells assessed as cell invasion at 4 uM by BME cell invasion assay; type: functional; summary of the method: as §1
MCF7 = experiment: Cytotoxicity against human MCF7 cells at 10 to 50 uM after 75 hrs by MTT assay; type: cell-based; conditions: mcf7, 72 h, in the assay text read “72 hrs” for “75 hrs”
Summary of the method: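 MCF-7 seeded at 12,000 cells/well and stabilized 24 h at 37 °C, 5% CO2. Treated in triplicate for 72 h at 37 °C, 5% CO2, 85% humidity. MTT (2.5 mg/mL) added for 4 h, then formazan dissolved in isopropanol overnight at rt in the dark. OD read at 570 nm against a cell-free blank; cell number from calibration curve. Colchicine positive control, DMSO vehicle.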

Row | Structure (SMILES) | Activity (MDA-MB-231 [1]) | Activity (MDA-MB-231 [2]) | Activity (MDA-MB-231 [3]) [%] | Activity (MDA-MB-231 [4]) [%] | Activity (MCF7)
1 | COc1ccc(C/C=C/c2ccc(OC)c(OC)c2)cc1 | Dose-dependent effect | Non-toxic | – | – | –
2 | COc1ccc(C(=O)/C=C/c2cc(OC)c(OC)c(OC)c2)cc1OC | Dose-dependent effect | Non-toxic | 8.5 | – | –
3 | C=C(Cc1ccc(OC)c(OC)c1)c1cc(OC)c(OC)c(OC)c1 | Dose-dependent effect | Non-toxic | – | – | –
4 | COc1ccc(C/C=C\c2ccccc2OC(C)=O)cc1OC | Dose-dependent effect | Non-toxic | – | 9 | Non-toxic
5 | COc1ccc(/C=C/Cc2cc(OC)c(OC)c(OC)c2)cc1OC | Dose-dependent effect | Non-toxic | – | 11 | –
6 | COc1ccc(/C=C/Cc2ccc(OC)c(OC)c2)cc1 | Dose-dependent effect | Non-toxic | – | 13.7 | –
7 | C=C(Cc1ccc(OC)c(OC)c1)c1ccccc1OC(C)=O | Dose-dependent effect | Non-toxic | – | – | Non-toxic
8 | COc1ccc(/C=C\Cc2c(C)cccc2C)cc1OC | Dose-dependent effect | Non-toxic | – | – | –
9 | C=C(Cc1ccc(OC)c(OC)c1)c1ccc(OC)cc1 | Dose-dependent effect | Non-toxic | – | – | –
10 | COc1cc2c(c(OC)c1OC)-c1ccc(OC)c(=O)cc1[C@@H](NC(C)=O)CC2 [COLCHICINE] | – | – | – | 8.9 | –
11 | COc1ccccc1C/C=C/c1ccc(OC)c(OC)c1 | Dose-dependent effect | Non-toxic | – | – | –
12 | COc1ccc(/C=C/Cc2ccccc2OC(C)=O)cc1OC | Dose-dependent effect | Non-toxic | – | – | Non-toxic
13 | COc1ccc(C/C=C/c2cc(OC)c(OC)c(OC)c2)cc1OC | Dose-dependent effect | Non-toxic | – | – | –
14 | COc1ccc(C(=O)CCc2cc(OC)c(OC)c(OC)c2)cc1OC | Dose-dependent effect | Non-toxic | – | – | –
15 | COc1ccc(C/C=C/c2c(C)cccc2C)cc1OC | Dose-dependent effect | Non-toxic | – | – | –

Reference: ChEMBL document CHEMBL1159045, “Design and pharmacophore modeling of biaryl methyl eugenol analogs as breast cancer invasion inhibitors” (Bioorg Med Chem, 2010)
